Data as given in ChEMBL document CHEMBL1154833, “Curcuminoid analogs with potent activity against Trypanosoma and Leishmania species” (Eur J Med Chem, 2010).

Legend:
[1] = tested on: Trypanosoma brucei brucei; test: Antitrypanosomal activity against Trypanosoma brucei brucei 427 after 48 hrs by alamar blue assay; type: functional, organism-based; conditions: Trypanosoma brucei, 427, 48 h; read-out: EC50
[2] = tested on: Trypanosoma brucei brucei; test: Antitrypanosomal activity against diminazene-resistant Trypanosoma brucei brucei deltaTbat1-KO after 48 hrs by alamar blue assay; type: functional, organism-based
[3] = tested on: Trypanosoma brucei brucei; test: Antitrypanosomal activity against multidrug-resistant Trypanosoma brucei brucei B48 after 48 hrs by alamar blue assay; type: functional, organism-based; conditions: B48, 48 h
Leishmania major = test: Antileishmanial activity against Leishmania major Friedlin promastigotes after 48 hrs by alamar blue assay; type: functional, organism-based; conditions: Leishmania major, Friedlin, 48 h; read-out: EC50
How it was run: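 L. major Friedlin promastigotes grown in HOMEM with 10% FBS at 25 °C. Alamar Blue fluorescence assay in 96-well plates. 3–6 independent experiments unless noted.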

Leishmania mexicana = test: Antileishmanial activity against Leishmania mexicana MNYC/BZ/62/M379 amastigotes after 48 hrs by alamar blue assay; type: functional, organism-based; conditions: Leishmania mexicana, MNYC/BZ/62/M379, 48 h; read-out: EC50
How it was run: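 Axenic L. mexicana MNYC/BZ/62/M379 amastigotes kept at 33 °C under CO2 in Schneider's Drosophila medium with 20% FBS and 0.3% gentamycin. Alamar Blue fluorescence read-out.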

HEK293 = test: Cytotoxicity against HEK293 cells after 16 hrs by alamar blue assay; type: cell-based, Homo sapiens; conditions: Homo sapiens, HEK293, 16 h; read-out: EC50
How it was run: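 HEK293T cells grown in DMEM-based medium with 10% newborn bovine serum at 37 °C, 5% CO2. Doubling dilutions of compound added for 16 h, then resazurin added. Fluorescence read at emission 590 nm after a further 24 h.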

[4] = tested on: Trypanosoma brucei brucei; test: Selectivity ratio of EC50 for Trypanosoma brucei brucei 427 to EC50 for Trypanosoma brucei brucei deltaTbat1-KO; type: functional
How it was run: (§1)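 T. b. brucei bloodstream forms (strain 427, its ΔTbAT1 clone, and the pentamidine-adapted B48 line derived from it) cultured in HMI9 with 10% FBS at 37 °C under CO2. EC50 for each line from the Alamar Blue fluorescence assay with sigmoid fitting, and the ratio taken between lines.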

Trypanosoma evansi = test: Antitrypanosomal activity against Trypanosoma evansi ITMAV170475 after 48 hrs by alamar blue assay; type: functional, organism-based; conditions: ITMAV170475, 48 h
How it was run: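 Culture-adapted T. evansi ITMAV170475 seeded at 1.5 ×10⁵ trypanosomes/ml in HMI9/20% FBS. Exposed to compound for 48 h, then incubated with Alamar Blue for 24 h, all at 37 °C under CO2. Assay validated against hemocytometer cell counts. EC50 from a variable-slope sigmoid fit.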

[5] = tested on: Trypanosoma brucei brucei; test: Selectivity ratio of EC50 for Trypanosoma brucei brucei B48 to EC50 for Trypanosoma brucei brucei 427; type: functional; how it was run: as §1
[6] = tested on: Trypanosoma brucei brucei; test: Antitrypanosomal activity against Trypanosoma brucei brucei GUTat 3.1; type: functional, organism-based
[7] = Selectivity index, ratio of EC50 for HEK cells to EC50 for Leishmania major Friedlin promastigotes; type: toxicity, cell-based, HEK293; conditions: human, HEK cells versus Leishmania major Friedlin promastigotes; read-out: Ratio EC50
How it was run: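 Ratio of HEK EC50 to parasite EC50. For HEK293T cells in DMEM with 10% newborn bovine serum at 37 °C and 5% CO2, doubling dilutions of compound were added for 16 h, then Alamar Blue, and fluorescence (em 590 nm) was read after another 24 h. L. major Friedlin promastigotes were grown in HOMEM with 10% FBS at 25 °C and tested by Alamar Blue. EC50 values came from sigmoid non-linear regression.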

[8] = Selectivity index, ratio of EC50 for HEK cells to EC50 for Trypanosoma brucei brucei 427; type: toxicity, cell-based, HEK293; conditions: human, HEK cells versus Trypanosoma brucei brucei 427; read-out: Ratio EC50
[9] = Selectivity index, ratio of EC50 for HEK cells to EC50 for Trypanosoma brucei brucei B48; type: toxicity, cell-based, HEK293; conditions: human, HEK cells versus Trypanosoma brucei brucei B48; read-out: Ratio EC50
[10] = tested on: Trypanosoma brucei brucei; test: Selectivity ratio of EC50 for Trypanosoma brucei brucei 427 to EC50 for Trypanosoma brucei brucei B48; type: functional; how it was run: as §1

Structure (SMILES) | EC50 [1] [µM] | EC50 [2] [µM] | EC50 [3] [µM] | EC50 (Leishmania major) [µM] | EC50 (Leishmania mexicana) [µM] | EC50 (HEK293) [µM] | Ratio EC50 [4] | EC50 (Trypanosoma evansi) [µM] | Ratio EC50 [5] | EC50 [6] [µM] | selectivity ratio [7] | selectivity ratio [8] | selectivity ratio [9] | Ratio EC50 [10]
O=C(/C=C/c1ccc(O)cc1)CC(=O)/C=C/c1ccc(O)c(O)c1 | 0.65 | 1.8 | 1 | 22 | 21 | 30 | 2.7 |  |  |  |  |  |  | 
C=CCOc1ccc(/C=C/C(=O)CC(=O)/C=C/c2ccc(OCC=C)c(OC)c2)cc1OC | 1.6 | 1.9 | 5.8 | 25 | > 100 | > 500 |  | 5.6 | 3.6 |  |  |  |  | 
COc1cc(/C=C/C(=O)CC(=O)/C=C/c2ccc(O)c(OC)c2)ccc1O [CURCUMIN] | 2.5 | 4.7 | 2.9 | 33 | 16 | 37 |  | 2 |  | 4.8 |  |  |  | 
COc1ccc(/C=C/C(=O)CC(=O)/C=C/c2ccc(OC)c(OC)c2)cc1OC [TETRAMETHOXYCURCUMIN] | 0.45 | 0.62 | 0.77 | 2.8 | 10 | 200 |  |  |  |  | 70 |  |  | 
C=CCOc1ccc(/C=C/C(=O)CC(=O)/C=C/c2ccc(O)c(OC)c2)cc1OC | 2.4 | 2.2 | 12 | 5.7 | 12 | 270 |  | 1.6 | 5 |  |  |  |  | 
COc1cc(CC/C=C/C(=O)CCc2ccc(O)c(OC)c2)ccc1O | 0.053 | 0.082 | 0.023 | 8.9 | 17 | 24 |  | 0.17 |  |  |  | 453 | > 1000 | 
COc1cc(/C=C/C(=O)CC(=O)/C=C/c2ccc(O)c(O)c2)ccc1O | 0.87 | 1.1 | 2.7 | 4.3 | 3.2 | 36 |  | 1.1 | 3.1 |  |  |  |  | 
CC(=O)NCC(=O)O.N=C(N)c1ccc(/N=N/Nc2ccc(C(=N)N)cc2)cc1 [DIMINAZEN ACETURATE] |  |  |  |  |  |  | 20 |  |  |  |  |  |  | 
COc1ccc(CC/C=C/C(=O)CCc2ccc(OC)c(OC)c2)cc1OC | 1.9 | 1.6 | 0.023 | 12 | 28 | 26 |  |  |  |  |  |  |  | 83
COc1cc(CC/C=C/C(O)CCc2ccc(O)c(OC)c2)ccc1O (configuration not stated) | 40 | 42 | 6.3 | 50 | 64 | 130 |  |  |  |  |  | 3 |  | 
COc1cc(/C=C/C(=O)CC(=O)/C=C/c2ccc(OCC=C(C)C)c(OC)c2)ccc1OCC=C(C)C | 1.2 | 1.6 | 1.3 | > 100 | 27 | > 1000 |  |  |  |  |  | > 1000 |  | 
